# High-throughput results from PubChem.
# WT yeast gro inh: growth inhibition of WT yeast, mitochondrial fusion screen; mitochondrial fusion phenotypic screen, WT strain; inhibition, % at 10 µM; actives 2.1% (n = 190,000); in the data active = inhibition above about 58%; tested in S. cerevisiae
# SKKanGAS inh: blocks kanamycin growth of S. pyogenes SKKanGAS strain. inhibition, % at 7.5 µM. actives 1.3% (n = 300,000). AID 1662. BacTiter-Glo, 6 h;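 active = mean replicate score, as percent of positive control median, at least 50; inconclusive = mean below 50 but one replicate at or above 50; inactive = mean and every replicate below 50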;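 also: strain carries kanamycin resistance gene driven by streptokinase promoter and grows in 40 µg/ml kanamycin; loss of luminescence reflects streptokinase promoter inhibition or plain growth inhibition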
# Autophagy HCS: alters autophagy in cells. AID 463193. actives 0.98% (n = 190,000). MEF GFP-LC3 puncta imaging; test concentration mostly 10 µM. calls only at 10 µM (by protocol);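 active = percentage of spot-positive cells more than 3 SD above its plate mean, without a fluorescence outlier flag or 80% toxicity; inconclusive = no clear call, values can overlap the other calls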
# KCC2 mod: modulators of human KCC2 chloride dependent transport; actives 2.2% (n = 190,000); B-score of Tl+ flux slope (higher = more flux/activation; lower = inhibition) at 10 µM; KCC2 cells, thallium flux FluoZin-2 fluorescence; Q9H2X9;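 active = thallium flux slope and its plate-corrected score both differing from the plate sample mean at a set confidence after two filtering rounds, in either direction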;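 also: slope of fluorescence scaled to starting intensity during 10 to 20 s after thallium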
# Insulin prom up: MIN6 insulin promoter up-regulation; AID 1625; z-score at 5 µM; actives 0.3% (n = 190,000); MIN6 insulin promoter-GFP reporter, high-content imaging; stronger effect = higher value;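 active = z-score above 3 at 5 µM with at least 500 cells counted in the well; inconclusive = wells under 500 cells, flagged as cytotoxic or low count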
# Rad51 HR inh: blocks human Rad51 in homologous recombination. hRad51 DNA strand exchange, fluorescence dequenching. AID 1385. Q06609. actives 0.085% (n = 200,000). inhibition, % at 10 µM;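 active = inhibition above 40% at the single screening dose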
#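 Material: Human Rad51 nucleoprotein filaments preassembled on unlabelled ssDNA | Also added: Labelled 47-mer dsDNA for strand exchange | Dosing: Single dose, 10 µM final compound | Schedule: 30-min compound preincubation and 15-min exchange, both room temperature | Technique: Fluorescence dequenching at 485/520 nm | Measure: Percent inhibition relative to plate controls and blanks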
# Numbers stand for hits; 0 = inactive; ? = inconclusive; - = no result shown; + = active, no number. Most compounds without a hit are left out; they make up all but 4.2% or so of the library.
SMILES,WT yeast gro inh,SKKanGAS inh,Autophagy HCS,KCC2 mod,Insulin prom up,Rad51 HR inh
Cc1[nH]c2ccccc2c1/C=N/NC(=O)CCC(=O)NCc1ccccc1,0,0,0,0,0,0
O=C(COC(=O)c1ccncc1)Nc1cc(Cl)c(Cl)cc1Cl,71,-,0,0,-,-
CN(C(=O)CC1C(=O)NCCN1Cc1cccc(F)c1F)C1CC(C)(C)NC(C)(C)C1 (stereo not drawn),-,0,-,-,-,-
Cc1cc(C)c(C(=O)Nc2ccc(Br)c(C(F)(F)F)c2)c(C)c1,81.1,71.6,0,0,0,0
O=S(=O)(Nc1ccc(O)c(Sc2nc3ccccc3s2)c1)c1cccc2ccccc12,69,81,0,0,0,0
Cc1ccc(-c2c(C(=O)N(C)Cc3ccccc3)oc(=O)c3ccccc23)cc1,67,0,0,0,0,0
Cc1[nH]nc2c1C(=O)CC(C)(C)C2,0,0,0,-,0,0
Cc1ccc(-c2ccc(/C=C(\C#N)C(=O)Nc3cc(C)nn3-c3ccccc3)o2)cc1,0,0,+,-,-,0
Cc1ccc(/C=C/C2=NN(Cc3ccc(Cl)c(Cl)c3)C(=O)CC2)cc1,0,54,0,-,0,0
O=[N+]([O-])c1cc(S(=O)(=O)C(F)(F)F)ccc1Sc1nc2ccccc2[nH]1,0,99,0,0,-,0
COc1ccc(CN2CC(C(=O)NCCC(C)C)CC2=O)cc1 (stereo not drawn),0,0,0,0,0,0
Cc1cccc(-c2ncc(CN3CCCC(CO)(Cc4ccccc4C)C3)cn2)c1 (stereo not drawn),60,0,0,0,3.1,0
CC1CCCCC1NC(=O)C1CCN(S(=O)(=O)N2CCC3(CC2)OCCO3)CC1 (stereo not drawn),0,0,0,-,0,0
O=C(NCCc1ccc(Cl)cc1)Nc1ccc(Cl)cc1,-,0,-,0,0,0
Cc1csc(NC(=O)c2cccn2C)n1,85,0,0,0,0,0
CC(C)(C)c1cnnn1-c1ccc(/C=N/Nc2ccc([N+](=O)[O-])cc2)cc1,0,0,0,0,0,-
CCOC(=O)C(NC(C)=O)(Nc1ccc(S(=O)(=O)Nc2onc(C)c2C)cc1)C(F)(F)F (stereo not drawn),0,0,0,0,0,0
Cc1cc(NS(=O)(=O)c2ccc(NC(=O)CSc3nc4sc(C(=O)O)c(C)c4c(=O)[nH]3)cc2)no1,0,0,0,0,0,0
CC(=O)Nc1ccc(N2C(=O)CSC2c2cccc([N+](=O)[O-])c2)cc1 (stereo not drawn),0,0,0,0,0,0
O=[N+]([O-])c1cccc(-c2nc(-c3cccs3)c(-c3cccs3)[nH]2)c1,0,0,0,0,0,-
c1ccc(CC2CCN(C3=Nc4cccc5cccc3c45)CC2)cc1,0,0,+,0,-,-
CN1CCN(Cc2nc3ccccc3c(=O)n2Cc2nc(-c3ccc4ccccc4c3)cs2)CC1,80.7,0,0,0,0,0
CCOC(=O)C1=C(C)NC(SC(C)=O)=NC1c1ccc(OC(C)=O)c(OC)c1 (stereo not drawn),76.0,0,0,0,0,-
O=C(NC(=S)NCC1COc2ccccc2O1)c1ccccc1 (stereo not drawn),0,0,0,4.3,0,0
O=C(Nc1ccccc1)C1=C[C@@H](c2ccc(C(F)(F)F)cc2)C[C@@H](OCc2ccc(CO)cc2)O1,63,0,0,0,0,0
SMILES,WT yeast gro inh,SKKanGAS inh,Autophagy HCS,KCC2 mod,Insulin prom up,Rad51 HR inh
CCCCc1nc(SCC(=O)N2CCCCC2)c2c(=O)n(C)c(=O)n(C)c2n1,-,0,-,-,-,-
O=C(Nc1ccccc1Cl)C1C(c2ccccc2)C1(Cl)Cl (stereo not drawn),-,0,-,-,-,-
Cc1ccccc1CN(C)CC(=O)NC(C)CCc1ccccc1 (stereo not drawn),0,0,+,0,0,0
Cc1cc(/C=C2\SC(=Nc3ccccc3)NC2=O)c(C)n1-c1ccc(S(N)(=O)=O)cc1,0,72.2,0,-,-,0
O=C1NC(=O)/C(=C/c2cc3c(cc2Br)OCO3)S1,-,0,-,-,-,-
CC(C)Cn1c(N)c(C(=O)COC(=O)C2CC(=O)N(c3ccc4c(c3)OCCO4)C2)c(=O)n(C)c1=O (stereo not drawn),-,0,-,-,-,-
CC(C)CN(C(=O)COC(=O)Cc1c[nH]c2ccccc12)c1c(N)n(Cc2ccccc2)c(=O)[nH]c1=O,-,0,-,-,-,-
C#CC1(NC(=O)NCCCC)CCCCC1,0,0,0,-,0,-
Cc1csc(NC(=O)c2ccc3ccccc3n2)n1,-,59.8,-,-,-,-
